Reference: ChEMBL document CHEMBL1124316, “Synthesis and activity of nonhydrolyzable pseudomonic acid analogues” (J Med Chem, 1989)
Converted amounts (≈) assume the structure as drawn.

What was measured:
[1] = system: Staphylococcus epidermidis; assay: In vitro antibacterial activity against Staphylococcus epidermidis 3519; type: functional
In short: (§1)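 MICs were determined by agar dilution on brain heart infusion agar, with an inoculum of 10⁴ cfu/spot. Strains were either clinical isolates kept frozen in a culture collection or ATCC strains.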

Escherichia coli [2] = assay: In vitro antibacterial activity against Escherichia coli SS; type: functional; in short: as §1
Streptococcus agalactiae = assay: In vitro antibacterial activity against Streptococcus agalactiae CMX 508; type: functional; in short: as §1
Escherichia coli [3] = assay: In vitro antibacterial activity against Escherichia coli Juhl; type: functional; in short: as §1
Isoleucine--tRNA ligase = Isoleucine--tRNA ligase (Escherichia coli K-12, UniProt P00956); assay: Inhibitory activity against Isoleucyl-tRNA synthetase
Sequence of Isoleucine--tRNA ligase (P00956 whole entry): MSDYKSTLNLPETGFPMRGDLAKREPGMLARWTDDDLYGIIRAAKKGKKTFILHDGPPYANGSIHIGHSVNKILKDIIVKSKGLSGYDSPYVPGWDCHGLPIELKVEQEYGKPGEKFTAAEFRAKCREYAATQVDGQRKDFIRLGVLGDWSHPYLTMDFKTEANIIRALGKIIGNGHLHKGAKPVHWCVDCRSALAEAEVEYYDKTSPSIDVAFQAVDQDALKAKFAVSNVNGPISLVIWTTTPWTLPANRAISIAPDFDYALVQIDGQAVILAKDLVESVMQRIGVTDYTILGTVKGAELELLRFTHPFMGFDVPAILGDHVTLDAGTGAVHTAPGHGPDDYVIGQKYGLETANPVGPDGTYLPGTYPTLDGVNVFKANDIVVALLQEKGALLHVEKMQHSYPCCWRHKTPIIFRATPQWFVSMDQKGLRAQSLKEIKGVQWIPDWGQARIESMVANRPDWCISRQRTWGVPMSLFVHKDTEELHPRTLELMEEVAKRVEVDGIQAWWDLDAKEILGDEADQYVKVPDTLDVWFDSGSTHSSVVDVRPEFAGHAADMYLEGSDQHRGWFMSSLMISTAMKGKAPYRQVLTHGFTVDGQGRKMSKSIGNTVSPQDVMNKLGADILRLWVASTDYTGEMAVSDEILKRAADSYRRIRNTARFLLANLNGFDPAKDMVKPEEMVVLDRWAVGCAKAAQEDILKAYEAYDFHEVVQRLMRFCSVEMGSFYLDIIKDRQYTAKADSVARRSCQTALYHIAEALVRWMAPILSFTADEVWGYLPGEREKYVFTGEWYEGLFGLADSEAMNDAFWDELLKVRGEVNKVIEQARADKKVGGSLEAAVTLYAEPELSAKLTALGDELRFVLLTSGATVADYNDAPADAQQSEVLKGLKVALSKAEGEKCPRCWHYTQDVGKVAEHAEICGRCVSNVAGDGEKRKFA
In short: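 Isoleucyl-tRNA synthetase was isolated from Escherichia coli and purified to homogeneity. IC50 values were measured by the ATP-pyrophosphate exchange assay.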

Staphylococcus aureus = assay: In vitro antibacterial activity against Staphylococcus aureus ATCC […]; type: functional; in short: as §1
Streptococcus pyogenes = assay: In vitro antibacterial activity against Streptococcus pyogenes EES 61; type: functional; in short: as §1
[4] = Escherichia coli, read-out: MIC
[5] = Streptococcus pyogenes, read-out: MIC

Compound | MIC [1] | MIC (Escherichia coli [2]; [4]) | MIC (Streptococcus agalactiae) | MIC (Escherichia coli [3]) | IC50 (Isoleucine--tRNA ligase) | MIC (Staphylococcus aureus) | MIC (Streptococcus pyogenes; [5]) | MIC (Escherichia coli [2]) | MIC (Streptococcus pyogenes)
C/C(=C\C(=O)c1ccccc1)C[C@@H]1OCC(C[C@@H]2O[C@H]2[C@@H](C)[C@H](C)O)[C@@H](O)[C@H]1O (some centres undefined) | 0.39 µg/mL (≈ 0.964 µM) | 0.2 µg/mL (≈ 0.494 µM) | 3.1 µg/mL (≈ 7.66 µM) | 100 µg/mL (≈ 247 µM) | 0.494 µM | 0.2 µg/mL (≈ 0.494 µM) | 0.39 µg/mL (≈ 0.964 µM) |  | 
C[C@H]([C@@H]1O[C@H]1CC1CO[C@@H](CC2=CC(=O)OC2)[C@H](O)[C@@H]1O)[C@H](C)O (some centres undefined) | 100 µg/mL (≈ 292 µM) | 25 µg/mL (≈ 73 µM) | 100 µg/mL (≈ 292 µM) | > 100 µg/mL | 794 µM | 100 µg/mL (≈ 292 µM) | 6.2 µg/mL (≈ 18.1 µM) |  | 
CCCCS(=O)(=O)/C=C(\C)C[C@@H]1OCC(C[C@@H]2O[C@H]2[C@@H](C)[C@H](C)O)[C@@H](O)[C@H]1O (some centres undefined) | > 100 µg/mL | > 100 µg/mL | > 100 µg/mL | > 100 µg/mL | 181 µM | > 100 µg/mL | 25 µg/mL (≈ 59.4 µM) |  | 
C[C@H]([C@@H]1O[C@H]1CC1CO[C@@H](Cc2ccoc2)[C@H](O)[C@@H]1O)[C@H](C)O (some centres undefined) | > 100 µg/mL | 100 µg/mL (≈ 306 µM) | > 100 µg/mL | > 100 µg/mL | > 1230 µM | > 100 µg/mL | > 100 µg/mL |  | 
COC(=O)CCCCCCCCOC(=O)CC(=O)C[C@@H]1OCC(C[C@@H]2O[C@H]2[C@@H](C)[C@H](C)O)[C@@H](O)[C@H]1O (some centres undefined) | > 100 µg/mL | > 100 µg/mL | > 100 µg/mL | > 100 µg/mL | > 774 µM | > 100 µg/mL | > 100 µg/mL |  | 
CCCCSC/C=C(\C)C[C@@H]1OCC(C[C@@H]2O[C@H]2[C@@H](C)[C@H](C)O)[C@@H](O)[C@H]1O (some centres undefined) | > 100 µg/mL | 50 µg/mL (≈ 124 µM) | > 100 µg/mL | > 100 µg/mL | 390 µM | > 100 µg/mL | 100 µg/mL (≈ 248 µM) |  | 
C/C(=C\C(=O)OCCCCCCCCC(=O)[O-])C[C@@H]1OCC(C[C@@H]2O[C@H]2[C@@H](C)[C@H](C)O)[C@@H](O)[C@H]1O.[Na+] (some centres undefined) | 0.1 µg/mL | 0.2 µg/mL | 0.78 µg/mL | > 100 µg/mL | 0.191 µM | 0.1 µg/mL | 0.1 µg/mL |  | 
CCCCOC/C=C(\C)C[C@@H]1OCC(C[C@@H]2O[C@H]2[C@@H](C)[C@H](C)O)[C@@H](O)[C@H]1O (some centres undefined) | 100 µg/mL (≈ 259 µM) | 12.5 µg/mL (≈ 32.3 µM) | > 100 µg/mL | > 100 µg/mL | 51.7 µM | 100 µg/mL (≈ 259 µM) | 50 µg/mL (≈ 129 µM) |  | 
CCCCS/C=C(/C)C[C@@H]1OCC(C[C@@H]2O[C@H]2[C@@H](C)[C@H](C)O)[C@@H](O)[C@H]1O (some centres undefined) | > 100 µg/mL | 100 µg/mL (≈ 257 µM) | > 100 µg/mL | > 100 µg/mL | 744 µM | > 100 µg/mL | > 100 µg/mL |  | 
CCCC[S+]([O-])/C=C(\C)C[C@@H]1OCC(C[C@@H]2O[C@H]2[C@@H](C)[C@H](C)O)[C@@H](O)[C@H]1O (stereo in doubt; 15) | > 100 µg/mL | 100 µg/mL (≈ 247 µM) | > 100 µg/mL | > 100 µg/mL | > 989 µM | > 100 µg/mL | 100 µg/mL (≈ 247 µM) |  | 

Further compounds by falling IC50 (Isoleucine--tRNA ligase), results first:

MIC [1] | MIC (Escherichia coli [2]; [4]) | MIC (Streptococcus agalactiae) | MIC (Escherichia coli [3]) | IC50 (Isoleucine--tRNA ligase) | MIC (Staphylococcus aureus) | MIC (Streptococcus pyogenes; [5]) | MIC (Escherichia coli [2]) | MIC (Streptococcus pyogenes) | Compound
 |  |  |  | 171 µM |  |  | 100 µg/mL (≈ 247 µM) | >100 µg/mL | CCCC[S+]([O-])/C=C(\C)C[C@@H]1OCC(C[C@@H]2O[C@H]2[C@@H](C)[C@H](C)O)[C@@H](O)[C@H]1O (stereo in doubt; 14)
50 µg/mL (≈ 122 µM) | 12.5 µg/mL (≈ 30.6 µM) | 50 µg/mL (≈ 122 µM) | > 100 µg/mL | 46.5 µM | 25 µg/mL (≈ 61.2 µM) | 12.5 µg/mL (≈ 30.6 µM) |  |  | C/C(=C/Sc1ccccc1)C[C@@H]1OC[C@H](C[C@@H]2O[C@H]2[C@@H](C)[C@H](C)O)[C@@H](O)[C@H]1O
> 100 µg/mL | 25 µg/mL (≈ 48.4 µM) | > 100 µg/mL | > 100 µg/mL | 18.4 µM | 100 µg/mL (≈ 194 µM) | 50 µg/mL (≈ 96.8 µM) |  |  | COC(=O)CCCCCCCCSC/C=C(\C)C[C@@H]1OCC(C[C@@H]2O[C@H]2[C@@H](C)[C@H](C)O)[C@@H](O)[C@H]1O (some centres undefined)
1.56 µg/mL (≈ 2.57 µM) | 6.2 µg/mL (≈ 10.2 µM) | > 100 µg/mL | > 100 µg/mL | 14.8 µM | 1.56 µg/mL (≈ 2.57 µM) | 1.56 µg/mL (≈ 2.57 µM) |  |  | CSC(CCCCCCCCCC(=O)/C=C(\C)C[C@@H]1OCC(C[C@@H]2O[C@H]2[C@@H](C)[C@H](C)O)[C@@H](O)[C@H]1O)(SC)SC (some centres undefined)
6.2 µg/mL (≈ 15.2 µM) | 1.56 µg/mL (≈ 3.82 µM) | 6.2 µg/mL (≈ 15.2 µM) | > 100 µg/mL | 11 µM | 3.1 µg/mL (≈ 7.59 µM) | 3.1 µg/mL (≈ 7.59 µM) |  |  | C/C(=C\Sc1ccccc1)C[C@@H]1OC[C@H](C[C@@H]2O[C@H]2[C@@H](C)[C@H](C)O)[C@@H](O)[C@H]1O
0.78 µg/mL (≈ 2.01 µM) | 0.78 µg/mL (≈ 2.01 µM) | 3.1 µg/mL (≈ 7.98 µM) | > 100 µg/mL | 5.4 µM | 1.56 µg/mL (≈ 4.01 µM) | 0.78 µg/mL (≈ 2.01 µM) |  |  | CCCCS/C=C(\C)C[C@@H]1OCC(C[C@@H]2O[C@H]2[C@@H](C)[C@H](C)O)[C@@H](O)[C@H]1O (some centres undefined)
0.39 µg/mL (≈ 0.761 µM) | 0.05 µg/mL (≈ 0.0975 µM) | 3.1 µg/mL (≈ 6.05 µM) | 50 µg/mL (≈ 97.5 µM) | 3.32 µM | 0.39 µg/mL (≈ 0.761 µM) | 0.1 µg/mL (≈ 0.195 µM) |  |  | COC(=O)CCCCCCCCCC(=O)/C=C(\C)C[C@@H]1OCC(C[C@@H]2O[C@H]2[C@@H](C)[C@H](C)O)[C@@H](O)[C@H]1O (some centres undefined)
> 100 µg/mL | 12.5 µg/mL (≈ 25 µM) | > 100 µg/mL | > 100 µg/mL | 1.7 µM | > 100 µg/mL | 100 µg/mL (≈ 200 µM) |  |  | COC(=O)CCCCCCCCOC/C=C(\C)C[C@@H]1OCC(C[C@@H]2O[C@H]2[C@@H](C)[C@H](C)O)[C@@H](O)[C@H]1O (some centres undefined)
0.39 µg/mL (≈ 0.758 µM) | 0.05 µg/mL (≈ 0.0972 µM) | 0.78 µg/mL (≈ 1.52 µM) | 50 µg/mL (≈ 97.2 µM) | 1.17 µM | 0.2 µg/mL (≈ 0.389 µM) | 0.1 µg/mL (≈ 0.194 µM) |  |  | COC(=O)CCCCCCCCOC(=O)/C=C(\C)C[C@@H]1OCC(C[C@@H]2O[C@H]2[C@@H](C)[C@H](C)O)[C@@H](O)[C@H]1O (some centres undefined)
